“And” between values parts separate entries of the source, which are not always exact repeats. Equal entries are not always repeated.
Tests used:
HEK-293T = assay: Multiplex assay against HEK293T; format: toxicity, cell-based; details: human
In short: (§1)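 Cells stained live at seeding with Hoechst33342, BioTracker Green Microtubule Cytoskeleton Dye, MitoTracker Red and Annexin V Alexa Fluor 680 were imaged on a CQ1 microscope at 37°C and 5% CO2 after compound addition. Their classification by CellPathfinder machine-learning gating ran from Hoechst high-intensity objects versus normal cells, to healthy, pyknosed or fragmented nuclei among normal cells, to mitotic or apoptotic among pyknosed cells. Tubulin, mitochondrial-mass and membrane-permeability phenotypes are per cents of healthy-nucleus cells.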

U2OS = assay: Multiplex assay against U2OS; format: toxicity, cell-based; details: human; in short: as §1
[1] = 24 h, 10 µM, compound concentration 10 uM
[2] = 48 h, 1 µM, compound concentration 1 uM
[3] = 48 h, 10 µM, compound concentration 10 uM
[4] = 12 h, 1 µM, compound concentration 1 uM
[5] = 12 h, 10 µM, compound concentration 10 uM
[6] = 24 h, 1 µM, compound concentration 1 uM

Cl.Cl.OCCOCCN1CCN(C(c2ccccc2)c2ccc(Cl)cc2)CC1 (configuration not stated) [HYDROXYZINE HYDROCHLORIDE]
Population Apoptotic (%) (HEK-293T; [1]): 29% and 59%
Population Fragmented Nuclei (%) (HEK-293T; [1]): 10% and 8%
Population Healthy Nuclei (%) (HEK-293T; [1]): 74% and 71%
Population Hoechst High Intensity Objects (%) (HEK-293T; [1]): 8% and 22%
Population Membrane Permeable-Phenotype (%) (HEK-293T; [1]): 0%
Population Mitochondria Different-Phenotype (%) (HEK-293T; [1]): 55% and 72%
Population Mitotic Cells (%) (HEK-293T; [1]): 70% and 40%
Population Normal (%) (HEK-293T; [1]): 91% and 77%
Population Pyknosed Nuclei (%) (HEK-293T; [1]): 15% and 19%
Population Tubulin-Different-Phenotype (%) (HEK-293T; [1]): 49% and 43%
Total Cell Count (HEK-293T; [1]): 472 and 383
Population Apoptotic (%) (HEK-293T; [2]): 23% and 46%
Population Fragmented Nuclei (%) (HEK-293T; [2]): 14%
Population Healthy Nuclei (%) (HEK-293T; [2]): 79%
Population Hoechst High Intensity Objects (%) (HEK-293T; [2]): 1% and 3%
Population Membrane Permeable-Phenotype (%) (HEK-293T; [2]): 1% and 0%
Population Mitochondria Different-Phenotype (%) (HEK-293T; [2]): 19%
Population Mitotic Cells (%) (HEK-293T; [2]): 76% and 53%
Population Normal (%) (HEK-293T; [2]): 98% and 96%
Population Pyknosed Nuclei (%) (HEK-293T; [2]): 5% and 6%
Population Tubulin-Different-Phenotype (%) (HEK-293T; [2]): 14% and 12%
Total Cell Count (HEK-293T; [2]): 932 and 676
Population Apoptotic (%) (HEK-293T; [3]): 38% and 60%
Population Fragmented Nuclei (%) (HEK-293T; [3]): 14% and 15%
Population Healthy Nuclei (%) (HEK-293T; [3]): 76% and 72%
Population Hoechst High Intensity Objects (%) (HEK-293T; [3]): 6% and 16%
Population Membrane Permeable-Phenotype (%) (HEK-293T; [3]): 0%
Population Mitochondria Different-Phenotype (%) (HEK-293T; [3]): 45% and 53%
Population Mitotic Cells (%) (HEK-293T; [3]): 61% and 40%
Population Normal (%) (HEK-293T; [3]): 93% and 83%
Population Pyknosed Nuclei (%) (HEK-293T; [3]): 9% and 12%
Population Tubulin-Different-Phenotype (%) (HEK-293T; [3]): 35%
Total Cell Count (HEK-293T; [3]): 627 and 539
Population Apoptotic (%) (U2OS; [4]): 60% and 80%
Population Fragmented Nuclei (%) (U2OS; [4]): 29% and 13%
Population Healthy Nuclei (%) (U2OS; [4]): 61% and 78%
Population Hoechst High Intensity Objects (%) (U2OS; [4]): 0% and 1%
Population Membrane Permeable-Phenotype (%) (U2OS; [4]): 11% and 9%
Population Mitochondria Different-Phenotype (%) (U2OS; [4]): 4% and 6%
Population Mitotic Cells (%) (U2OS; [4]): 40% and 20%
Population Normal (%) (U2OS; [4]): 99% and 98%
Population Pyknosed Nuclei (%) (U2OS; [4]): 9% and 7%
Population Tubulin-Different-Phenotype (%) (U2OS; [4]): 7% and 8%
Total Cell Count (U2OS; [4]): 208 and 139
Population Apoptotic (%) (U2OS; [5]): 58% and 88%
Population Fragmented Nuclei (%) (U2OS; [5]): 20% and 26%
Population Healthy Nuclei (%) (U2OS; [5]): 66%
Population Hoechst High Intensity Objects (%) (U2OS; [5]): 1% and 2%
Population Membrane Permeable-Phenotype (%) (U2OS; [5]): 9% and 5%
Population Mitochondria Different-Phenotype (%) (U2OS; [5]): 10% and 7%
Population Normal (%) (U2OS; [5]): 98% and 97%
Population Pyknosed Nuclei (%) (U2OS; [5]): 13% and 6%
Population Tubulin-Different-Phenotype (%) (U2OS; [5]): 6% and 7%
Total Cell Count (U2OS; [5]): 316 and 141
Population Apoptotic (%) (U2OS; [6]): 96% and 77%
Population Fragmented Nuclei (%) (U2OS; [6]): 25% and 9%
Population Healthy Nuclei (%) (U2OS; [6]): 63% and 77%
Population Hoechst High Intensity Objects (%) (U2OS; [6]): 1% and 2%
Population Membrane Permeable-Phenotype (%) (U2OS; [6]): 8% and 5%
Population Mitochondria Different-Phenotype (%) (U2OS; [6]): 4% and 1%
Population Normal (%) (U2OS; [6]): 98% and 97%
Population Pyknosed Nuclei (%) (U2OS; [6]): 10% and 12%
Population Tubulin-Different-Phenotype (%) (U2OS; [6]): 7% and 1%
Total Cell Count (U2OS; [6]): 232 and 148
Population Apoptotic (%) (U2OS; [1]): 73% and 61%
Population Fragmented Nuclei (%) (U2OS; [1]): 23% and 31%
Population Healthy Nuclei (%) (U2OS; [1]): 63% and 60%
Population Hoechst High Intensity Objects (%) (U2OS; [1]): 2%
Population Membrane Permeable-Phenotype (%) (U2OS; [1]): 10% and 12%
Population Mitochondria Different-Phenotype (%) (U2OS; [1]): 8% and 13%
Population Mitotic Cells (%) (U2OS; [1]): 26% and 38%
Population Normal (%) (U2OS; [1]): 97%
Population Pyknosed Nuclei (%) (U2OS; [1]): 12% and 7%
Population Tubulin-Different-Phenotype (%) (U2OS; [1]): 4% and 9%
Total Cell Count (U2OS; [1]): 359 and 168
Population Apoptotic (%) (U2OS; [2]): 89% and 90%
Population Fragmented Nuclei (%) (U2OS; [2]): 24% and 14%
Population Healthy Nuclei (%) (U2OS; [2]): 62% and 76%
Population Hoechst High Intensity Objects (%) (U2OS; [2]): 2%
Population Membrane Permeable-Phenotype (%) (U2OS; [2]): 4% and 5%
Population Mitochondria Different-Phenotype (%) (U2OS; [2]): 3%
Population Mitotic Cells (%) (U2OS; [2]): 10%
Population Normal (%) (U2OS; [2]): 97%
Population Pyknosed Nuclei (%) (U2OS; [2]): 13% and 8%
Population Tubulin-Different-Phenotype (%) (U2OS; [2]): 4% and 0%
Total Cell Count (U2OS; [2]): 300 and 230
Population Apoptotic (%) (U2OS; [3]): 83%
Population Fragmented Nuclei (%) (U2OS; [3]): 17% and 27%
Population Healthy Nuclei (%) (U2OS; [3]): 68% and 64%
Population Hoechst High Intensity Objects (%) (U2OS; [3]): 2% and 5%
Population Membrane Permeable-Phenotype (%) (U2OS; [3]): 8% and 10%
Population Mitochondria Different-Phenotype (%) (U2OS; [3]): 6% and 5%
Population Mitotic Cells (%) (U2OS; [3]): 16%
Population Normal (%) (U2OS; [3]): 97% and 94%
Population Pyknosed Nuclei (%) (U2OS; [3]): 13% and 8%
Population Tubulin-Different-Phenotype (%) (U2OS; [3]): 4% and 5%
Total Cell Count (U2OS; [3]): 456 and 231
